A selection: hits, their analogues and other compounds. The true share with any hit is near 5.9%.
IDH1 R132H inh: inhibitors of IDH1 R132H reductase, primary screen, biochemical, plate reader, single point; 0.18% of 70,000 active; diaphorase/resazurin fluorescence, 60 min; inhibition, % at 10 µM; Isocitrate dehydrogenase [NADP] cytoplasmic (Homo sapiens), O75874; in the data active = inhibition above about 34%; inconclusive = no clear call, values can overlap the other calls; inactive = below about 11%;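 note: 0% = DMSO and 100% = no enzyme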
Target sequence (O75874 whole entry R132H): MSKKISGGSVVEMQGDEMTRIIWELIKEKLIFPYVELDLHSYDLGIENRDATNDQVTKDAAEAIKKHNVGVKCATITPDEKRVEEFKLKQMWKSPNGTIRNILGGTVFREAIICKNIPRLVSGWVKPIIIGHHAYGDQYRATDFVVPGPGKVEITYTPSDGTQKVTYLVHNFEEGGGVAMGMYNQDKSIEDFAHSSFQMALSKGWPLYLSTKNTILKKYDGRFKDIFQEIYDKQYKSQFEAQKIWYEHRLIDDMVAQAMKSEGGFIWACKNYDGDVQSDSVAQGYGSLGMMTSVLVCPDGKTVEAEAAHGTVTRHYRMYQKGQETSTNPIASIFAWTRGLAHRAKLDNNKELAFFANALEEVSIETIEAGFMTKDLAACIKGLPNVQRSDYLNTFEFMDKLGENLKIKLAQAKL
Pf Dd2 inh: P. falciparum Dd2 growth inhibitors, primary screen, SYBR Green fluorescence, single dose replicates. 72 h; stronger effect = lower value. 2.3% of 94,000 active. activity change, % at 10 µM; in the data active = activity change below about -80%; inconclusive = no clear call, values can overlap the other calls
T cruzi growth-1: T. cruzi intracellular proliferation inhibitors, primary screen, cell-based, beta-gal Tulahuen parasites, NIH3T3 host, luminescence | T. cruzi beta-gal in NIH3T3, GalScreen luminescence, 90 h | AID 624255, 2012 | inhibition, % at 8.34 µM | 5.9% of 77,000 active;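 active = mean inhibition above about 93%, with at least 55% of replicates each passing it, limit read from the data, passing the limit was not always enough; inconclusive = only one of those two conditions holds; inactive = neither condition holds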
KDM4C inh: inhibitors of GASC-1 (KDM4C) histone demethylase, primary screen, biochemical, single concentration HTS; GST-KDM4C 2-372, H3K9me3 peptide, LANCE TR-FRET; inhibition, % at 12.5 µM; 0.15% of 96,000 active;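 active = mean replicate inhibition above about 25%, with at least 55% of replicates also reaching it, limit read from the data, passing the limit was not always enough; inconclusive = only one of those two conditions met; inactive = neither condition met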
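Material: N-terminal GST-fused human GASC-1 (KDM4C) fragment, residues 2-372. Input: 10 nM enzyme. Incubation: enzyme reaction 30 min, then detection 60 min, both room temperature. Doses: one test concentration per compound. Read-out basis: inhibition from TR-FRET ratio decrease. Detection: LANCE TR-FRET, excitation 340 nm, emissions 618 and 671 nm.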
T cruzi growth-2: T. cruzi intracellular proliferation inhibitors, confirmation, cell-based, NIH3T3 host, beta-gal parasite, luminescence, cherry-pick; inhibition, % at 8.35 µM; T. cruzi beta-gal in NIH3T3, GalScreen luminescence, 90 h; 72% of 5,600 active; shares compounds with T cruzi growth-1; AID 651739, 2012;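 active = mean replicate inhibition above about 95% and at least 55% of replicates individually reaching it, limit read from the data; inconclusive = only one of the two criteria is met; inactive = neither criterion is met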
T cruzi growth-3: inhibitors of intracellular T. cruzi replication, confirmation, NIH3T3 host cells, beta-gal parasites, cherry-pick, set 2. shares compounds with T cruzi growth-1. AID 651740, 2012. T. cruzi beta-gal in NIH3T3, GalScreen luminescence, 90 h. 21% of 5,600 active. inhibition, % at 2.09 µM;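 active = mean inhibition above about 95%, with at least 55% of replicates also reaching it, limit read from the data; inconclusive = meets just one of the two conditions; inactive = meets neither condition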;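 note: plate controls were neutral control median for no effect and positive control median for full effect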
3T3 cytotox: cytotoxicity in mouse NIH/3T3 fibroblasts, confirmation, cytotoxicity control for T. cruzi proliferation inhibitor project, cell-based, cherry-pick, single point; shares compounds with T cruzi growth-1; cytotoxicity (signal decrease), % at 8.35 µM; NIH/3T3 viability, CellTiter-Glo ATP luminescence, 90 h; 14% of 5,600 active;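 active = mean signal decrease across replicates above about 35% based on untreated-well scatter, with enough replicates individually passing, limit read from the data; inconclusive = no rule stated though some were filed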;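 note: 0% = median of neutral control wells and 100% = median of positive control wells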
NIH3T3 tox 2: NIH/3T3 fibroblast cytotoxicity, confirmation, cytotoxicity control, cell-based, cherry-pick, single point, set 2; shares compounds with T cruzi growth-1; NIH/3T3 viability, CellTiter-Glo ATP luminescence, 90 h; inhibition, % at 24.9 µM; 56% of 5,600 active; AID 651744, 2012;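 active = mean loss of cell viability signal at or above a set limit, and enough replicates individually reaching it; inconclusive = meets only the mean limit or only the replicate share; inactive = meets neither condition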;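 note: 0% = median of neutral control wells and 100% = median of positive control wells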
An asterisk follows results filed as active; ? = inconclusive; . = no result given.

SMILES | IDH1 R132H inh | Pf Dd2 inh | T cruzi growth-1 | KDM4C inh | T cruzi growth-2 | T cruzi growth-3 | 3T3 cytotox | NIH3T3 tox 2
N#Cc1ccc(-c2ccc3c(c2)[C@@H]2[C@@H](CCN2C(=O)Cc2ccccc2)[C@@H](CO)N3)cc1 | . | -60 | 98* | 1 | 100* | 100* | 8 | 40*
COc1cccc(C#Cc2ccc3c(c2)O[C@H](CN(C)S(=O)(=O)c2ccccc2F)[C@@H](C)CN([C@H](C)CO)S3(=O)=O)c1 | 0 | -67 | 127* | -4 | 109* | 115* | 24 | 42*
CC(C)CC#Cc1ccc2c(c1)O[C@@H](CN(C)C(=O)NC1CCCC1)[C@@H](C)CN([C@@H](C)CO)S2(=O)=O | 0 | -21 | 120* | -1 | 101* | 84 | -19 | 104*
N#C[C@H]1[C@@H](c2ccc(C3=CCCCC3)cc2)[C@@H](CO)N1C(=O)c1ccccn1 | . | -29 | 103* | 2 | 104* | 117* | 6 | 105*
O=C(c1ccc(F)cc1)N1CCCCN2[C@H](CO)[C@@H](c3ccc(-c4ccc(F)cc4)cc3)[C@@H]2C1 | . | 1 | 100* | . | 99* | 103* | 18 | 104*
C[C@@H]1CN([C@@H](C)CO)S(=O)(=O)c2ccc(Br)cc2O[C@H]1CN(C)S(=O)(=O)c1cccc(F)c1 | . | -1 | 107* | -2 | 111* | 30 | 28 | 68*
COc1ccc([N+](=O)[O-])cc1N(CC(=O)Nc1cccc(C)c1)S(C)(=O)=O | 1 | . | . | . | . | . | . | .
Cc1ccc(-c2nc(S(=O)(=O)c3ccc(F)cc3)c(SCC(N)=O)o2)cc1 | -1 | . | . | . | . | . | . | .
COc1ccc(S(=O)(=O)N(C)C[C@@H]2Oc3ccc(NC(=O)Cn4cnnn4)cc3C(=O)N([C@H](C)CO)C[C@H]2C)cc1 | -4 | -24 | 105* | -1 | 52 | -5 | -14 | 10
C[C@H](CO)N1C[C@H](C)[C@@H](CN(C)C(=O)c2ccc3c(c2)OCO3)Oc2cc(/C=C/c3ccccc3)ccc2S1(=O)=O | . | -71 | 119* | -4 | 104* | 52 | 8 | 45*
C[C@@H]1CN([C@@H](C)CO)S(=O)(=O)c2ccc(-c3ccncc3)cc2O[C@@H]1CN(C)Cc1ccccc1 | . | -29 | 86 | -1 | . | . | . | .
O=c1[nH]nc(SCCS(=O)(=O)c2ccc(F)cc2)n1Cc1ccco1 | 0 | . | . | . | . | . | . | .
COc1ccccc1NC(=O)CSC1=NC(c2ccccc2)CC(=O)N1 (stereo not given) | 0 | . | . | . | . | . | . | .
Cc1ccc(-c2ccc3c(c2)O[C@@H](CN(C)C(=O)Nc2ccc(F)cc2)[C@@H](C)CN([C@@H](C)CO)S3(=O)=O)cc1 | -2 | -44 | 121* | 0 | 97* | 66 | 53* | 81*
CCCC#Cc1ccc2c(c1)O[C@@H](CN(C)Cc1cccnc1)[C@H](C)CN([C@@H](C)CO)S2(=O)=O | 13 | -39 | 122* | 1 | 99* | 93 | 55* | 107*
CC(C)CC1CC(=O)NC(N)=N1 (stereo not given) | 0 | . | . | . | . | . | . | .
O=C(O)c1ccc(CNC(=O)c2cccnc2C(=O)O)cc1 | 1 | . | . | . | . | . | . | .
OCc1ccc(COc2ccc3ccncc3c2)cc1 | 0 | . | . | . | . | . | . | .
COc1ccc(S(=O)(=O)N(C)C[C@H]2OCCCC[C@H](C)Oc3ccc(NS(=O)(=O)c4cccs4)cc3C(=O)N([C@@H](C)CO)C[C@@H]2C)cc1 | . | -71 | 107* | 1 | 112* | 33 | -8 | -8
C[C@H]1CN([C@@H](C)CO)C(=O)Cc2cc(NC(=O)Nc3ccc(C(F)(F)F)cc3)ccc2O[C@H]1CN(C)Cc1ccc(C(=O)Nc2ccccc2N)cc1 | . | -35 | 80 | 9 | . | . | . | .
COc1ccc(C#Cc2ccc3c(c2)O[C@@H](CN(C)C(=O)NC2CCCCC2)[C@@H](C)CN([C@H](C)CO)S3(=O)=O)cc1 | 0 | -81* | ? | -5 | 95* | 113* | -11 | 18
C[C@@H]1CCCCO[C@@H](CN(C)S(=O)(=O)c2ccccc2)[C@@H](C)CN([C@H](C)CO)C(=O)c2cc(NS(=O)(=O)c3ccc(Cl)cc3)ccc2O1 | . | -34 | 63 | 0 | . | . | . | .
C[C@@H]1CN([C@@H](C)CO)S(=O)(=O)c2ccc(C3=CCCCC3)cc2O[C@H]1CN(C)S(=O)(=O)c1ccc(F)cc1 | . | -78 | 121* | 1 | 104* | 92 | 29 | 31*
Cc1ccsc1C1C(C(=O)c2ccco2)C(=O)C(=O)N1Cc1ccco1 (stereo not given) | 3 | . | . | . | . | . | . | .
C[C@H]1CCCCO[C@H](CN(C)C(=O)Nc2cccc3ccccc23)[C@@H](C)CN([C@@H](C)CO)C(=O)c2cc(NC(=O)Nc3ccccc3)ccc2O1 | . | -9 | ? | 0 | 106* | 113* | 1 | -9
Cc1ccccc1S(=O)(=O)N1CCCCN2[C@H](C1)[C@@H](c1ccc(-c3cccnc3)cc1)[C@@H]2CO | . | -3 | 86 | -4 | . | . | . | .

From PubChem BioAssay
